This is a sample that favours compounds with a hit; in the whole collection about 5.9% have one here.
Tcruzi prolif: T. cruzi intracellular proliferation inhibitors, primary screen, cell-based, beta-gal Tulahuen parasites, NIH3T3 host, luminescence | T. cruzi beta-gal in NIH3T3, GalScreen luminescence, 90 h | inhibition, % at 8.34 µM | actives 5.9% (n = 77,000);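 active = mean inhibition above about 93%, with at least 55% of replicates each passing it, limit read from the data, passing the limit was not always enough; inconclusive = only one of those two conditions holds; inactive = neither condition holds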
Pf Dd2 growth: P. falciparum Dd2 growth inhibitors, primary screen, SYBR Green fluorescence, single dose replicates; 72 h; stronger effect = lower value; activity change, % at 10 µM; actives 2.3% (n = 94,000); in the data active = activity change below about -80%; inconclusive = no clear call, values can overlap the other calls
KDM4C inh: inhibitors of GASC-1 (KDM4C) histone demethylase, primary screen, biochemical, single concentration HTS | GST-KDM4C 2-372, H3K9me3 peptide, LANCE TR-FRET | inhibition, % at 12.5 µM | actives 0.15% (n = 96,000);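 active = mean replicate inhibition above about 25%, with at least 55% of replicates also reaching it, limit read from the data, passing the limit was not always enough; inconclusive = only one of those two conditions met; inactive = neither condition met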
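Compound: one test concentration per compound; Material: GST-GASC-1 enzyme fragment 2-372; Amount: GASC-1 enzyme at 10 nM final in reaction; Also added: H3K9me3 peptide substrate, Fe(II), 2-oxoglutarate; Technique: LANCE TR-FRET; Times: 30 min demethylation and 1 h detection at room temperature.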
IDH1 R132H inh: inhibitors of IDH1 R132H reductase, primary screen, biochemical, plate reader, single point; inhibition, % at 10 µM; actives 0.18% (n = 70,000); Isocitrate dehydrogenase [NADP] cytoplasmic (Homo sapiens), O75874; diaphorase/resazurin fluorescence, 60 min; AID 624101, 2012; in the data active = inhibition above about 34%; inconclusive = no clear call, values can overlap the other calls; inactive = below about 11%
Target sequence (O75874 whole entry R132H): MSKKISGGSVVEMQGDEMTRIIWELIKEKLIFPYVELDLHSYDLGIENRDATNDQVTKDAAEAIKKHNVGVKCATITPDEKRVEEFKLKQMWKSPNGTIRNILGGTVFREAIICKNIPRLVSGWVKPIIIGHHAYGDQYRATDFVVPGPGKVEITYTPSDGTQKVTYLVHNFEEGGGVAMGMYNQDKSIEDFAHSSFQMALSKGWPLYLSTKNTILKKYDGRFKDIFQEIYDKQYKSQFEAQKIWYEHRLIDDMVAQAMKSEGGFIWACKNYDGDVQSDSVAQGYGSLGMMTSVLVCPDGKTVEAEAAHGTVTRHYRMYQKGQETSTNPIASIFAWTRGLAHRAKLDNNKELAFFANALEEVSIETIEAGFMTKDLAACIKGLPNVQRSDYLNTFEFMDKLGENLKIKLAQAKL
A number is an active result; 0 = inactive; ? = inconclusive; - = no result shown; ! = repeats disagree.

SMILES	Tcruzi prolif	Pf Dd2 growth	KDM4C inh	IDH1 R132H inh
CCCN(C)C[C@@H]1Oc2ncc(C#Cc3ccc(OC)c(OC)c3)cc2C(=O)N([C@H](C)CO)C[C@@H]1C	0	-82	0	0
Cc1noc(C)c1S(=O)(=O)N(C)C[C@H]1OCCCC[C@H](C)Oc2ccc(NC(=O)Nc3ccc(C(F)(F)F)cc3)cc2C(=O)N([C@H](C)CO)C[C@@H]1C	102	0	0	-
COc1cccc(-c2ccc3c(c2)O[C@H](CN(C)C(=O)C2CC2)[C@H](C)CN([C@H](C)CO)S3(=O)=O)c1	0	0	0	-
C[C@@H]1CCCCO[C@H](CN(C)C(=O)C2CCCCC2)[C@@H](C)CN([C@@H](C)CO)C(=O)c2cc(NC(=O)Cc3ccccc3)ccc2O1	0	-85	0	-
COc1ccc(S(=O)(=O)N(C)C[C@H]2Oc3cc(C#CC4CCCC4)ccc3S(=O)(=O)N([C@@H](C)CO)C[C@@H]2C)cc1	0	?	0	-
CO[C@H]1CN(C)C(=O)c2cc(NC(=O)c3ccc(-c4ccccc4)cc3)ccc2OC[C@H](C)NC[C@H]1C	-	-92.2	-	0
CC(C)C#Cc1ccc2c(c1)O[C@H](CN(C)Cc1ccncc1)[C@@H](C)CN([C@@H](C)CO)S2(=O)=O	117	0	0	0
COc1ccc(CN(C)C[C@@H]2Oc3ccc(NC(=O)CCCCCC(=O)Nc4ccccc4N)cc3CC(=O)N([C@@H](C)CO)C[C@@H]2C)cc1	-	-87	0	-
COc1ccccc1S(=O)(=O)N(C)C[C@H]1OCc2cn(nn2)CCCC(=O)N([C@@H](C)CO)C[C@@H]1C	0	-89	-	-
CO[C@@H]1CN(C)C(=O)c2ccc(NC(=O)c3cc(C)on3)cc2OC[C@@H](C)N(S(=O)(=O)c2cccc(C)c2)C[C@H]1C	-	-86	0	0
COC(=O)c1cccc(NC(=O)CN2C(=O)c3ccccc3S2(=O)=O)c1C	-	-	-	0
Cc1ccc(NC(=O)COc2ccc(Cl)cc2)cc1NC(=O)c1ccccc1	-	-	-	0
N#Cc1cccc(-c2ccc(C3[C@@H]4CN(C(=O)c5ccncc5)C[C@H]3N4)cc2)c1 (stereo not given in full)	-	0	0	-
COc1cccc(NC(=O)CSc2nc(-c3ccccc3)c(-c3ccccc3)[nH]2)c1	-	-	-	0
C[C@H]1CN([C@@H](C)CO)C(=O)Cc2cc(NC(=O)Cc3ccccc3)ccc2O[C@H]1CN(C)Cc1ccc(C(=O)Nc2ccccc2N)cc1	-	-86	0	0
CC(C)(C)[S@@](=O)N1Cc2cc(C(=O)NCCc3ccncc3)nc(-c3cccc(-c4ccccc4)c3)c2[C@H]1CCO	-	-85	0	-
O=C(Nc1ccccc1F)N1CCCCN2[C@H](CO)[C@@H](c3ccc(-c4cccnc4)cc3)[C@@H]2C1	0	0	0	-
CCCNC(=O)c1cc2c(c(-c3cccc(-c4cc5ccccc5o4)c3)n1)[C@H](CCO)N(C(=O)NC(C)C)C2	-	-93	0	-
Cc1ccc(NC(=O)CCCN2C(=O)c3ccccc3C2=O)c([N+](=O)[O-])c1	-	-	-	0
C[C@@H]1CCCCO[C@H](CN(C)C(=O)Nc2cccc3ccccc23)[C@@H](C)CN([C@H](C)CO)C(=O)c2cc(NS(=O)(=O)c3ccc(Cl)cc3)ccc2O1	0	0	0	0
C[C@@H]1CN([C@H](C)CO)C(=O)c2cccc(NC(=O)c3ccc(-c4nccs4)cc3)c2O[C@H]1CN(C)Cc1ccc(Oc2ccccc2)cc1	0	0	0	0
COc1ccc(CN2C[C@@H](C)[C@H](OC)CN(C)C(=O)c3cc(NC(=O)c4nc5ccccc5s4)ccc3OC[C@H]2C)cc1	-	-86	0	0
Cc1noc(C)c1S(=O)(=O)Nc1ccc2c(c1)C(=O)N([C@@H](C)CO)C[C@@H](C)[C@H](CN(C)S(=O)(=O)c1ccc(Cl)cc1)OCCCC[C@@H](C)O2	0	0	0	-
COc1cccc(C#Cc2ccc([C@@H]3[C@@H](CO)N4C(=O)CN(C(=O)c5ccccc5)C[C@@H]34)cc2)c1	-	-91	0	-
COc1ccc(CN2CC3(C2)CN(C(=O)CN(C)C)[C@@H](CO)c2[nH]c4cc(OC)ccc4c23)cc1	-	-86	0	-
SMILES	Tcruzi prolif	Pf Dd2 growth	KDM4C inh	IDH1 R132H inh
N#Cc1ccc(-c2ccc([C@H]3[C@@H](CO)N4C(=O)CN(C(=O)Cc5ccccc5)C[C@@H]34)cc2)cc1	-	-85	0	-
C[C@H]1CN([C@@H](C)CO)C(=O)c2c(c3ccccc3n2C)-c2ccccc2CO[C@H]1CN(C)Cc1ccc(-c2ccccc2)cc1	-	-88	0	-
COc1ccc(S(=O)(=O)Nc2ccc3c(c2)C(=O)N([C@@H](C)CO)C[C@H](C)[C@@H](CN(C)C(=O)C2CCCCC2)OCCCC[C@@H](C)O3)cc1	0	-92	0	0
COc1ccc(OC)c(S(=O)(=O)Nc2ccc(O)c(Sc3nc4ccccc4s3)c2)c1	-	-	-	0
Cc1noc(C)c1S(=O)(=O)N(C)C[C@@H]1OCCCC[C@@H](C)Oc2ccc(NS(=O)(=O)c3ccc(Cl)cc3)cc2C(=O)N([C@H](C)CO)C[C@@H]1C	0	0	0	-
COc1ccc(-c2cc(=O)c3cc(OCC(=O)Nc4ccc(C)cc4C)ccc3o2)cc1	-	-	-	0
COc1ccc(S(=O)(=O)Nc2ccc3c(c2)C(=O)N([C@H](C)CO)C[C@@H](C)[C@@H](CN(C)S(=O)(=O)c2ccc(C)cc2)OCCCC[C@H](C)O3)cc1	-	-81	0	-
CO[C@@H]1CN(C)C(=O)c2cc(NC(=O)c3ccc(-c4ccccc4)cc3)ccc2OC[C@@H](C)NC[C@@H]1C	-	-96.6	0	0
COc1ccc(CN2CC3(C2)CN(C(=O)CN(C)C)[C@H](CO)c2[nH]c4cc(OC)ccc4c23)cc1	-	-88	0	-
O=C(CN1CCOCC1)N1CCCCN2[C@H](C1)[C@H](c1ccc(C#Cc3ccccc3)cc1)[C@@H]2CO	0	0	0	-
Cc1cccc(-c2ccc([C@@H]3[C@H](CO)N4CCCCN(Cc5cncnc5)C[C@@H]34)cc2)c1	0	0	0	-
COc1ccc2c3c([nH]c2c1)[C@@H](CO)N(Cc1nccs1)CC31CCN(Cc2ccncc2)CC1	-	0	0	-
N#Cc1ccc(NC(=O)CCCn2cc([N+](=O)[O-])cn2)cc1	-	-	-	0
CN(C)C(=O)c1cccc(-c2ccc([C@@H]3[C@@H](CO)N4CCCCN(C(=O)C5CCC5)C[C@@H]34)cc2)c1	0	0	0	-
O=C1CN(S(=O)(=O)c2ccccc2)C[C@@H]2[C@H](c3ccc(C#CCc4ccccc4)cc3)[C@@H](CO)N12	-	-84	0	-
C[C@H](CO)N1C[C@H](C)[C@H](CN(C)Cc2ccc(C(=O)Nc3ccccc3N)cc2)Oc2ccc(NC(=O)Cc3ccccc3)cc2CC1=O	-	-87	0	-

Screens deposited in PubChem BioAssay by Broad Institute.
